Experimental data published in article PMC9989852 (Food and chemical toxicology : an international journal …, 2022).
“And” between values parts separate entries of the source, which are not always exact repeats. Equal entries are not always repeated.

Experiments:
[1] = ref Russell et al., 2015, Xu et al., 2020; cited from earlier work
[2] = tested on: spleen; assay: Spleen phenotyping by flow cytometry after 28-day dermal exposure; format: in vivo, B6C3F1 mice; settings: 28 days
Method in brief: (§1)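 Female B6C3F1 mice (5/group) received 25 μl/ear daily to the dorsal ears in acetone. About 24 h after the last dose, tissues went into RPMI: both auricular dLNs, half spleen and one ear pinna. Single-cell suspensions were acquired on an LSR II, with populations gated per supplemental strategy and FMO gating controls. Results are mean ± SE, n=5, by one-way ANOVA.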

[3] = tested on: ear pinna; assay: Skin; format: in vivo, B6C3F1 mice; settings: dermal, 28 days
Method in brief: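 Dosing was daily topical to both dorsal ears (25 μl/ear, acetone vehicle) in female B6C3F1 mice. Liver caudate lobe or half ear pinna was stored in RNAlater and homogenized in RLT buffer. RNA was isolated on RNeasy columns with DNase, and 1–2 μg was reverse-transcribed. TaqMan real-time PCR was read as 2−ΔΔCT vs vehicle, normalized to β-actin. Statistics: ANOVA/Dunnett's, or Kruskal-Wallis/Dunn's for unequal variance.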

[4] = pH of PFAS; format: physicochemical; settings: PFAS (5%) in PBS, free acid form
[5] = tested on: kidney, spleen; assay: Kidney and spleen histopathology after 28-day dermal exposure; format: in vivo, B6C3F1 mice; settings: 1.25–5%, 28 days, data not shown
Method in brief: (§2)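 Female B6C3F1 mice (5/group) received 25 μl/ear on the dorsal ear surfaces daily, with acetone as vehicle. Tissues were formalin-fixed about 24 h after the last dose: liver remainder, half spleen, right kidney and half ear pinna. Sections were paraffin-embedded, cut at 5 μm and stained with H&E. A veterinary pathologist read them per STP guideline and graded 1 (minimal) to 5 (severe) by extent.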

[6] = tested on: auricular draining lymph nodes (dLNs); assay: Draining lymph node phenotyping by flow cytometry after 28-day dermal exposure; format: in vivo, B6C3F1 mice; settings: 28 days
Method in brief: as §1

[7] = tested on: B6C3F1 mice; assay: Organ weights and body weight after 28-day dermal exposure; format: in vivo; settings: 28 days
[8] = PFAS concentration in serum; format: in vivo, B6C3F1 mice; settings: 1.25%–5%, dermal, 28 days
Method in brief: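 Serum came by cardiac puncture about 24 h after the final daily ear dose (25 μl/ear, acetone vehicle; female B6C3F1 mice). Samples underwent solid-phase extraction and LC/MS/MS. Short-chain analytes were quantified as linear isomer only; the legacy comparator was quantified as linear plus branched. Data are mean ± SE of 4–5 mice, one-way ANOVA with Dunnett's vs vehicle.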

[9] = PFAS concentration in pooled urine; format: in vivo, B6C3F1 mice; settings: 5%, dermal, 28 days; 5 pooled samples
Method in brief: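 Urine was caught in a weigh boat as it was excreted during CO2 euthanasia, about 24 h after the final daily ear dose (25 μl/ear, acetone vehicle; female B6C3F1 mice). The 5 mice per group were pooled, with variable volume. Samples underwent solid-phase extraction and LC/MS/MS, as linear isomer for short-chain analytes and linear plus branched for the comparator. Each group gave a single value without statistics.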

[10] = tested on: liver; assay: Liver histopathology after 28-day dermal exposure; format: in vivo, B6C3F1 mice; settings: 28 days, mice affected of 5
Method in brief: as §2

## O=C(O)C(F)(F)C(F)(F)C(F)(F)C(F)(F)C(F)(F)C(F)(F)F [PFHpA, Perfluoroheptanoic acid]
[1]
  estimated half-life in humans: 62 to 70 days
[2]; 1.25%
  spleen MFI of CD86 on B-cells: increase
  spleen frequency of CD8^+ T-cells: significant decrease
  spleen frequency of eosinophils: significant decrease
[2]; 2.5%
  spleen MFI of CD86 on B-cells: increase
  spleen MFI of MHCII on B-cells: increase
[2]; 5%
  spleen MFI of CD86 on B-cells: increase
  spleen MFI of MHCII on B-cells: increase
  spleen NK cell frequency: increase
  spleen frequency of B-cells: significant decrease
  spleen frequency of total DCs: increase
  spleen number of NK cells: increase
[3]; 1.25–5%
  skin PPARα gene expression: no significant decrease
  skin Pparδ gene expression: no changes
[3]; 2.5%
  skin Flg gene expression: increased
  skin Krt10 gene expression: increased
  skin Pparγ gene expression: decreased
[3]; 5%
  skin Flg gene expression: increased
  skin Krt10 gene expression: increased
  skin Lor gene expression: increased
  skin Pparγ gene expression: decreased
  skin S100a8 gene expression, increase: 6.7 fold
  skin Serpine1 gene expression, increase: 1.7 fold
  skin Tslp gene expression, increase: 5.1 fold
[4]
  pH: 1.49
[5]
  microscopic observations in the kidney or the spleen: No PFPeA, PFHxA, or PFHpA-related microscopic observations
[6]; 1.25%
  dLN B-cells cell number: 5.40 ± 0.44 × 10^5
  dLN B-cells frequency: 13.44 ± 1.00%
  dLN CD4^+ cell number: 1.77 ± 0.17 × 10^6
  dLN CD4^+ frequency: 43.44 ± 1.00%
  dLN CD8^+ cell number: 11.50 ± 0.97 × 10^5
  dLN CD8^+ frequency: 28.26 ± 0.62%
  dLN CD11b+ cell number: 3.18 ± 0.81 × 10^4
  dLN CD11b+ frequency: 0.74 ± 0.16%
  dLN CD86 B-cells: 851.20 ± 55.68 MFI
  dLN CD86 DCs: 22.90 ± 1.99 MFI x 10^2
  dLN Dendritic Cells cell number: 15.60 ± 6.03 × 10^4
  dLN Dendritic Cells frequency: 4.23 ± 1.95%
  dLN Eosinophils cell number: 7.53 ± 1.81 × 10^2
  dLN MHCII B-cells: 33.30 ± 3.62 MFI × 10^2
  dLN NK cell number: 1.84 ± 0.21 × 10^4
  dLN NK frequency: 0.45 ± 0.03 %
  dLN Neutrophils cell number: 8.55 ± 1.38 × 10^2
  dLN Total Cellularity: 4.05 ± 0.31 × 10^6
[6]; 2.5%
  dLN B-cells cell number: 8.69 ± 0.16 × 10^5
  dLN B-cells frequency: 14.86 ± 0.84%
  dLN CD4^+ cell number: 2.47 ± 0.44 × 10^6
  dLN CD4^+ frequency: 41.54 ± 0.58%
  dLN CD8^+ cell number: 17.20 ± 3.10 × 10^5
  dLN CD8^+ frequency: 28.6 ± 0.62%
  dLN CD11b+ cell number: 6.87 ± 1.47 × 10^4
  dLN CD11b+ frequency: 1.09 ± 0.09%
  dLN CD86 B-cells: 908.40 ± 44.09 MFI
  dLN CD86 DCs: 25.10 ± 0.72 MFI x 10^2
  dLN Dendritic Cells cell number: 9.50 ± 1.42 × 10^4
  dLN Dendritic Cells frequency: 1.70 ± 0.17%
  dLN Eosinophils cell number: 20.40 ± 3.85 × 10^2
  dLN MHCII B-cells: 44.30 ± 4.02 MFI × 10^2
  dLN NK cell number: 3.23 ± 0.68 × 10^4
  dLN NK frequency: 0.53 ± 0.03%
  dLN Neutrophils cell number: 9.51 ± 1.88 × 10^2
  dLN Total Cellularity: 5.97 ± 1.06 × 10^6
[6]; 5%
  dLN B-cells cell number: 11.50 ± 1.39 × 10^5
  dLN B-cells frequency: 14.70 ± 0.13%
  dLN CD4^+ cell number: 3.03 ± 0.31 × 10^6
  dLN CD4^+ frequency: 39.24 ± 0.83 %
  dLN CD8^+ cell number: 22.10 ± 2.59 × 10^5
  dLN CD8^+ frequency: 28.36 ± 0.20%
  dLN CD11b+ cell number: 13.40 ± 1.96 × 10^4
  dLN CD11b+ frequency: 1.69 ± 0.10 %
  dLN CD86 B-cells: 879.80 ± 40.32 MFI
  dLN CD86 DCs: 28.50 ± 0.78 MFI x 10^2
  dLN Dendritic Cells cell number: 18.20 ± 3.38 × 10^4
  dLN Dendritic Cells frequency: 2.28 ± 0.20%
  dLN Eosinophils cell number: 22.80 ± 6.04 × 10^2
  dLN MHCII B-cells: 43.10 ± 1.85 MFI × 10^2
  dLN MHCII DCs: 58.90 ± 2.65 MFI × IQ^2
  dLN NK cell number: 4.78 ± 0.67 × 10^4
  dLN NK frequency: 0.61 ± 0.04%
  dLN Total Cellularity: 7.78 ± 0.90 × 10^6
[7]; 1.25–5%
  body weight or overt signs of toxicity: no changes
[7]; 2.5%, not dose dependent
  thymus weights (% body weight): significantly increased
[7]; 5%
  Liver weight (% body weight), increase vs vehicle-treated mice: 18%
  kidney weights (% body weight): significantly increased
[8]
  PFAS serum concentration vs vehicle: significant increase
[9]
  urine PFAS concentration: 1200 µg/mL
[10]; 1.25%
  Liver: Hypertrophy, centrilobular, hepatocyte, Mild (incidence): 0
  Liver: Hypertrophy, centrilobular, hepatocyte, Minimal (incidence): 3/5 and 3
[10]; 2.5%
  Liver: Hypertrophy, centrilobular, hepatocyte, Mild (incidence): 0
  Liver: Hypertrophy, centrilobular, hepatocyte, Minimal (incidence): 5/5 and 5
[10]; 5%
  Liver: Hypertrophy, centrilobular, hepatocyte, Mild (incidence): 3/5 and 3
  Liver: Hypertrophy, centrilobular, hepatocyte, Minimal (incidence): 2/5 and 2
